Results as given in ChEMBL document CHEMBL1121504, “Aporphines. 31. Synthesis and antitumor activity of aporphine nitrogen mustards” (1980).

What was measured:
P388 [1] = experiment: Antitumor activity against intraperitoneally implanted P388 lymphocytic leukemia (P388) system at dose 300 mg/kg; assay type: functional, Mus musculus; conditions: route intraperitoneal
Procedure, shortened: (§1)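 P388 lymphocytic leukemia inoculated intraperitoneally and run under standard NCI screening protocols. Each compound was tested at several graded doses in mg/kg. Activity was read out as T/C for each dose, with confirmatory activity judged by the NCI criteria.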

P388 [2] = experiment: Antitumor activity against intraperitoneally implanted P388 lymphocytic leukemia (P388) system at dose 37.5 mg/kg; assay type: functional, Mus musculus; conditions: route intraperitoneal; procedure, shortened: as §1
P388 [3] = experiment: Antitumor activity against intraperitoneally implanted P388 lymphocytic leukemia (P388) system at dose 75 mg/kg; assay type: functional, Mus musculus; conditions: route intraperitoneal; procedure, shortened: as §1
P388 [4] = experiment: Antitumor activity against intraperitoneally implanted P388 lymphocytic leukemia (P388) system at dose 9.38 mg/kg; assay type: functional, Mus musculus; conditions: route intraperitoneal; procedure, shortened: as §1
P388 [5] = experiment: Antitumor activity against intraperitoneally implanted P388 lymphocytic leukemia (P388) system at dose 105 mg/kg; assay type: functional, Mus musculus; conditions: route intraperitoneal; procedure, shortened: as §1
P388 [6] = experiment: Antitumor activity against intraperitoneally implanted P388 lymphocytic leukemia (P388) system at dose 18.75 mg/kg; assay type: functional, Mus musculus; conditions: route intraperitoneal; procedure, shortened: as §1
P388 [7] = experiment: Antitumor activity against intraperitoneally implanted P388 lymphocytic leukemia (P388) system at dose 12.5 mg/kg; assay type: functional, Mus musculus; conditions: route intraperitoneal
Procedure, shortened: (§2)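 Murine-screen tumor implanted intraperitoneally and treated at the listed mg/kg doses under standard NCI protocols. Activity is read out as T/C, the treated-to-control ratio.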

P388 [8] = experiment: Antitumor activity against intraperitoneally implanted P388 lymphocytic leukemia (P388) system at dose 25 mg/kg; assay type: functional, Mus musculus; conditions: route intraperitoneal; procedure, shortened: as §2
P388 [9] = experiment: Antitumor activity against intraperitoneally implanted P388 lymphocytic leukemia (P388) system at dose 3.13 mg/kg; assay type: functional, Mus musculus; conditions: route intraperitoneal; procedure, shortened: as §2
P388 [10] = experiment: Antitumor activity against intraperitoneally implanted P388 lymphocytic leukemia (P388) system at dose 6.25 mg/kg; assay type: functional, Mus musculus; conditions: route intraperitoneal; procedure, shortened: as §2
B16 [11] = experiment: Antitumor activity against B16 melanoma tumor system at dose 12.5 mg/kg; assay type: functional, Mus musculus
Procedure, shortened: (§3)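 B16 melanocarcinoma assay run at the listed mg/kg doses under standard NCI protocols. Activity is read out as T/C, the treated-to-control ratio.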

B16 [12] = experiment: Antitumor activity against B16 melanoma tumor system at dose 25 mg/kg; assay type: functional, Mus musculus; procedure, shortened: as §3
B16 [13] = experiment: Antitumor activity against B16 melanoma tumor system at dose 50 mg/kg; assay type: functional, Mus musculus; procedure, shortened: as §3
B16 [14] = experiment: Antitumor activity against intracerebrally implanted B16 melanoma tumor system at dose 16 mg/kg; assay type: functional, Mus musculus
Procedure, shortened: (§4)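 Tumor implanted […] and treated at the listed mg/kg doses under standard NCI protocols. Activity is read out as T/C, the treated-to-control ratio.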

B16 [15] = experiment: Antitumor activity against intracerebrally implanted B16 melanoma tumor system at dose 8 mg/kg; assay type: functional, Mus musculus; procedure, shortened: as §4
L1210 [16] = experiment: Antitumor activity against intraperitoneally implanted lymphoid leukemia (LE1210) tumor system at dose 100 mg/kg; assay type: functional, Mus musculus; conditions: route intraperitoneal; procedure, shortened: as §2
L1210 [17] = experiment: Antitumor activity against intraperitoneally implanted lymphoid leukemia (LE1210) tumor system at dose 25 mg/kg; assay type: functional, Mus musculus; conditions: route intraperitoneal; procedure, shortened: as §2
L1210 [18] = experiment: Antitumor activity against intraperitoneally implanted lymphoid leukemia (LE1210) tumor system at dose 50 mg/kg; assay type: functional, Mus musculus; conditions: route intraperitoneal; procedure, shortened: as §2
P388 [19] = experiment: Antitumor activity against intraperitoneally implanted lymphocytic leukemia (P388) system at dose 12.5 mg/kg; assay type: functional, Mus musculus; conditions: route intraperitoneal; procedure, shortened: as §2
P388 [20] = experiment: Antitumor activity against intraperitoneally implanted lymphocytic leukemia (P388) system at dose 25 mg/kg; assay type: functional, Mus musculus; conditions: route intraperitoneal; procedure, shortened: as §2
P388 [21] = experiment: Antitumor activity against intraperitoneally implanted lymphocytic leukemia (P388) system at dose 50 mg/kg; assay type: functional, Mus musculus; conditions: route intraperitoneal; procedure, shortened: as §2
P388 [22] = experiment: Antitumor activity against intraperitoneally implanted lymphocytic leukemia (P388) system at dose 6.25 mg/kg; assay type: functional, Mus musculus; conditions: route intraperitoneal; procedure, shortened: as §2
[23] = Antitumor activity against intracerebrally implanted ependymoblastoma (EM) tumor system at dose 12.5 mg/kg; assay type: functional; procedure, shortened: as §4
[24] = Antitumor activity against intracerebrally implanted ependymoblastoma (EM) tumor system at dose 25 mg/kg; assay type: functional; procedure, shortened: as §4
[25] = Antitumor activity against intracerebrally implanted ependymoblastoma (EM) tumor system at dose 50 mg/kg; assay type: functional; procedure, shortened: as §4
B16 [26] = experiment: Antitumor activity against B16 melanoma tumor system at dose 1.56 mg/kg; assay type: functional, Mus musculus; procedure, shortened: as §3
B16 [27] = experiment: Antitumor activity against B16 melanoma tumor system at dose 3.13 mg/kg; assay type: functional, Mus musculus; procedure, shortened: as §3
B16 [28] = experiment: Antitumor activity against B16 melanoma tumor system at dose 6.25 mg/kg; assay type: functional, Mus musculus; procedure, shortened: as §3
P388 [29] = experiment: Antitumor activity against intraperitoneally implanted P388 lymphocytic leukemia (P388) system at dose 50 mg/kg; assay type: functional, Mus musculus; conditions: route intraperitoneal; procedure, shortened: as §2

COc1ccc2c(c1O)-c1cccc3c1C(C2)N(CCOC(=O)NCCCl)CC3 (stereo unspecified)
T/C (P388 [1]): 105
T/C (P388 [2]): 97
T/C (P388 [3]): 99
T/C (P388 [4]): 101
T/C (P388 [5]): 99
T/C (P388 [6]): 99

COc1ccc2c(c1O)-c1cc(O)cc3c1C(C2)N(C(=O)CN(CCCl)CCCl)CC3 (stereo unspecified)
T/C (P388 [7]): 158
T/C (P388 [8]): 114
T/C (P388 [9]): 130
T/C (P388 [10]): 149

COc1ccc2c(c1OC(C)=O)-c1cc(O)cc3c1C(C2)N(C(=O)CN(CCCl)CCCl)CC3 (stereo unspecified)
T/C (B16 [11]): 134
T/C (B16 [12]): 135
T/C (B16 [13]): 170
T/C (B16 [14]): 102
T/C (B16 [15]): 111
T/C (L1210 [16]): 88
T/C (L1210 [17]): 136
T/C (L1210 [18]): 127
T/C (P388 [19]): 174
T/C (P388 [20]): 168
T/C (P388 [21]): 130
T/C (P388 [22]): 143
T/C [23]: 94
T/C [24]: 99
T/C [25]: 86

COc1ccc2c(c1OC(C)=O)-c1cc(OC(C)=O)cc3c1C(C2)N(C(=O)CN(CCCl)CCCl)CC3 (stereo unspecified)
T/C (B16 [26]): 120
T/C (B16 [11]): 150
T/C (B16 [12]): 150
T/C (B16 [27]): 120
T/C (B16 [13]): 170
T/C (B16 [28]): 159
T/C (P388 [7]): 170
T/C (P388 [8]): 185
T/C (P388 [9]): 138
T/C (P388 [29]): 95
T/C (P388 [10]): 150
